Screening results from PubChem.
The list is not random: actives were taken first. Their share in the collection is about 1.9%.
PglD DTNB: inhibitors of Campylobacter jejuni PglD acetyltransferase | purified PglD enzyme, DTNB colorimetric CoA detection | inhibition, % at 12.5 µM | 360,000 compounds, 0.098% hits | AID 602405; in the data active = inhibition above about 16%, passing the limit was not always enough; inconclusive = no clear call, values can overlap the other calls
Cneo AK release: Cryptococcus neoformans lysis via adenylate kinase release. C. neoformans lysis, adenylate kinase release luminescence, 4 h; normalised: neutral wells 0, clomiphene wells 100. lysis activity, % at 15 µM. 360,000 compounds, 0.2% hits. AID 651654;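 active = mean lysis activity across replicates of at least 80%, whatever share of replicates individually reach that level; inactive = mean lysis activity below 80%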
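Assay system: log-phase C. neoformans yeast / Quantity: yeast cell density of 5 × 10^6 cells/mL / Medium: fresh YPD growth medium / Compound: single dose / Timing: static 4 h at 37 °C with compound, 1 h detection / Measured by: adenylate kinase release luminescence / Read-out: lysis from increased AK signal / Benchmarks: Clomiphene as positive lysis control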
RAD52 inh: blocks human RAD52 DNA annealing; P43351; recombinant RAD52 DNA annealing, FRET fluorescence; inhibition, % at 18.7 µM; 360,000 compounds, 0.46% hits; AID 651710;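 active = every replicate showing at least 50% inhibition; inconclusive = mean inhibition at least 50% but not in every replicate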
RAD54 inh: blocks human RAD54 Holliday junction branch migration; Q92698; FAM/BHQ fluorescence; inhibition, % at 10.4 µM; 360,000 compounds, 0.14% hits; AID 602329;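 active = mean normalized replicate activity at least 40 and at least half of replicates scoring 40 or more; inconclusive = only one of the two criteria met; inactive = mean below 40 and under half of replicates reaching 40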;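 note: 0% = median of neutral control wells and 100% = median of positive control wells; inhibitors cause a drop in the FAM fluorescence signal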
Target sequence (Q92698 whole entry, looked up): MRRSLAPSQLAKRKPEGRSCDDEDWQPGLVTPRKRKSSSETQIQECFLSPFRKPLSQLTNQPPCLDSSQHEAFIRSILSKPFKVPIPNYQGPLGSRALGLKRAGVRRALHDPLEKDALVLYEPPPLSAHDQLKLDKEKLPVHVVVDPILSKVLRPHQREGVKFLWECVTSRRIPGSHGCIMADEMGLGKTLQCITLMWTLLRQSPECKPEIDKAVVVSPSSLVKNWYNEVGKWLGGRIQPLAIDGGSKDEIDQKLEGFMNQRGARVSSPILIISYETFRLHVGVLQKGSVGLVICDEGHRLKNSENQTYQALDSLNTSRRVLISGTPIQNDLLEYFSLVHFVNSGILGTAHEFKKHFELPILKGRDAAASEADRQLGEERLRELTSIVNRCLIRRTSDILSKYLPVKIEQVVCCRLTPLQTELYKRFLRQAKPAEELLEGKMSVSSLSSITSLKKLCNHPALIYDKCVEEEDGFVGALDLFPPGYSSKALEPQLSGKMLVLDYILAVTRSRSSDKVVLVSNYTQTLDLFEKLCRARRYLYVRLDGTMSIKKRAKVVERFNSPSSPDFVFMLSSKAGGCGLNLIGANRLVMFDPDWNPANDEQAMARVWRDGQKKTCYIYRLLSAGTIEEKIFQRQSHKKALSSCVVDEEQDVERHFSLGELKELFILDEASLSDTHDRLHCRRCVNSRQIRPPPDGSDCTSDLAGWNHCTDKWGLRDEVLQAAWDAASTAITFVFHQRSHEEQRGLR
rRNA inh HTS: inhibits bacterial ribosomal RNA function over humanized ribosomes. E. coli WT GFP vs humanized-ribosome RFP mutants, fluorescence, 24 h; active compounds read low; DMSO median 0, no signal -100. GFP signal change (wild-type ribosome), % (concentration not given with the values). 350,000 compounds, 1.6% hits;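 active = significant combined selectivity score with lowered wild-type GFP, culture density cut under 30%, mutant RFP and density less affected; inactive = any of these conditions unmet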
DNA binding: counter-screen for Rad54 inhibitors: DNA binding compounds | shares compounds with RAD54 inh | Acridine orange-DNA displacement, fluorescence polarization, 20 min | AC50, µM (doses to about 35 µM), without a hit: at the highest dose activity change, negative = DNA binding | 460 compounds, 8% hits;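 active = signal drop giving an AC50 within twice the top valid tested concentration of each sample, actives reach about 35 µM in these data; inactive = activity opposite to expected, plus the rest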;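 note: polarization loss reports compound binding to salmon sperm DNA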
* hit, by the source's call; i = inactive; u = inconclusive; x = no result shown.

SMILES | PglD DTNB | Cneo AK release | RAD52 inh | RAD54 inh | rRNA inh HTS | DNA binding
O=C(CSc1nc2ccccc2s1)Nc1ncccn1 | 1 | 2 | x | -24 | x | x
CCNC(=O)C[C@@H]1CC[C@H]2[C@H](COc3ccc(NC(=O)C4CCOCC4)cc3C(=O)N2C)O1 | -1 | 35 | -4 | 2 | 3 | x
O=C(C[C@H]1C[C@@H]2c3cc(NC(=O)C4CCOCC4)ccc3O[C@@H]2[C@H](CO)O1)NCc1ccccc1F | -2 | 4 | 6 | 0 | 3 | x
C[C@@H]1COCc2cn(nn2)CC[C@@H](Cc2ccccc2)C(=O)N1 | x | x | x | x | -1 | x
O=C(C[C@@H]1CC[C@H]2[C@@H](COC[C@@H](O)CN2CC2CCCCC2)O1)NCc1ccc(F)cc1 | -1 | 1 | 5 | -8 | -27 | x
O=C(Nc1cccc(S(=O)(=O)N2CCCCCC2)c1)c1ccc(Cl)nc1 | -4 | -3 | -83 | -1 | -11 | x
COc1ccccc1C1=NOC(Cn2c(NCCCO)nc3c2c(=O)n(C)c(=O)n3C)C1 (stereo not given) | 9 | 0 | -12 | u | 7 | 5%
CCC(=O)N1CC(=O)N2[C@@H](CO)[C@@H](c3ccc(C#Cc4cccc(OC)c4)cc3)[C@@H]2C1 | x | x | 1 | x | -2 | x
CCCN1CCN(CCCNC(=O)c2cc3c(=O)n(C)c4ccccc4c3n2C)CC1 | 0 | -7 | 26 | u | -8 | -3%
CCn1c(SCc2ccc(OC)c(F)c2)nc2ccccc2c1=O | 4 | -2 | -7 | -5 | -7 | x
COc1ccc2nc(C)cc(Nc3ccc(N4CCOCC4)cc3)c2c1 | 0 | 0 | x | u | x | -5%
C[C@H]1CN([C@@H](C)CO)C(=O)c2c(c3ccccc3n2C)-c2ccccc2CO[C@H]1CN(C)C(=O)c1ccc(F)cc1 | 0 | -1 | 11 | -10 | -4 | x
O=C1N(Cc2ccccc2)Cc2ccccc2[C@H]2OC(c3ccc(OCCCO)cc3)=N[C@@]12CCS(=O)(=O)c1ccccc1 | 7 | -2 | 13 | -2 | x | x
COCC(=O)Nc1ccc2c(c1)OC[C@@H](C)N(C(=O)Cc1cccnc1)C[C@@H](C)[C@H](OC)CN(C)C2=O | -1 | 2 | -13 | -8 | x | x
CCC(=O)N[C@@H]1C=C[C@@H](CC(=O)NCc2ccccc2OC)O[C@H]1CO | 6 | 67 | 12 | -10 | 3 | x
CC1CCCN(C(=S)SCC(=O)c2cc(Br)cc(Br)c2O)C1 (stereo not given) | x | x | -5 | x | x | x
Cc1cccc(Cn2c(=O)n(Cc3ccco3)c(=O)c3ccccc32)c1 | 3 | -2 | x | 0 | x | x
COc1ccc(C(=O)CN2CCN(CCN3C(=O)c4cccc5cccc(c45)C3=O)CC2)cc1 | -2 | 7 | -6 | 64* | -19 | -19%
CC=Cc1ccc2n(c1=O)C[C@H]1[C@H](CO)[C@@H](C(=O)NCCc3ccncc3)[C@@H]2N1CCc1ccccc1 (mixture of isomers) | x | x | -19 | x | -4 | x
Cn1c2ccc(F)cc2c2ncn(CCCN(CCO)CCO)c(=O)c21 | -5 | 44 | x | 54* | x | -14%
Cc1cc(C)n(-c2nc(NCCN(C)C)c3c4c(sc3n2)COC(C)(C)C4)n1 | 7 | -3 | 29 | u | -32* | 11%
COc1ccc2nc(C)cc(Nc3ccc(C)cc3)c2c1 | 2 | -4 | 36 | 57* | 10 | 16%
C[C@@H]1CCCCO[C@H](CN(C)C(=O)C2CCCCC2)[C@H](C)CN([C@@H](C)CO)C(=O)c2cc(N(C)C)ccc2O1 | 0 | -5 | -4 | -9 | -4 | x
CCN(CC)CCNC(=O)c1cc2c(-c3ccc(Cl)cc3)nn(C)c2s1 | -9 | 1 | 61* | 113* | -26 | i
COc1ccc(OC)c2c(C)cc(NCCN3CCOCC3)nc12 | -5 | 5 | x | 54* | x | -10%
SMILES | PglD DTNB | Cneo AK release | RAD52 inh | RAD54 inh | rRNA inh HTS | DNA binding
COCCNC(=O)c1ccccc1NS(=O)(=O)c1ccc(Br)s1 | -24 | -6 | x | 5 | x | x
CC1(C)CC(=O)C(C2C3=C(CC(C)(C)CC3=O)Oc3ccc4ccccc4c32)C(=O)C1 (stereo not given) | x | x | 0 | x | 8 | x
CCN(CC)CCNC(=O)c1cc2c(=O)n(C)c3ccccc3c2n1C | 2 | -2 | 39 | 61* | -2 | -12%
C[C@H](CO)N1C[C@H](C)[C@@H](CN(C)C(=O)c2cc(Cl)cc(Cl)c2)OCc2ccccc2-c2ccccc2C1=O | x | x | 15 | x | 1 | x
c1ncc(-c2ccc(C3[C@@H]4CN(Cc5cocn5)C[C@H]3N4)cc2)cn1 (stereo not given in full) | x | x | 41 | x | 5 | x
COc1cc(OC)c2nc(C)c3c(c2c1)N(c1ccc(O)cc1)CC3 | -9 | 5 | x | 51* | x | -3%
CCn1c(=N)c(C(=O)NC)cc2c(=O)n3cccc(C)c3nc21 | -3 | -6 | x | u | x | 0%
CCN(CC)CCCNC(=O)c1cc2c(=O)n(C)c3ccccc3c2n1C | 11 | 1 | 18 | 72* | 1 | -22%
CN(C)CC#Cc1ccc([C@H]2[C@H]3CN(CC4CCOCC4)CCCCN3[C@H]2CO)cc1 | -8 | -1 | 38 | -11 | 6 | x
CN(C)CCNC(=O)c1cc2c(=O)n(C)c3ccccc3c2n1C | 0 | -3 | 42 | 78* | -6 | i
O=C(O)[C@@H]1[C@@H](CO)[C@@H]2Cn3c(ccc(/C=C/c4ccccc4)c3=O)[C@@H]2N1C(=O)C1CCCC1 | x | x | -31 | x | 0 | x
Cc1nc2ccccc2c2oc(C(=O)N3CCC(N4CCCCC4)CC3)cc12 | -1 | 1 | x | 67* | x | -5%
CCOC(=O)c1c(C)n(-c2ccc(OC)cc2)c2ccc(O)c(CN(C)C)c12 | -2 | 2 | 44 | u | -3 | 11%
COc1cccc(-c2nc(NCCN3CCOCC3)c3ccccc3n2)c1O | -7 | 3 | x | 109* | x | -4%
Cc1ccc(S(=O)(=O)CCSc2ccc(C(F)(F)F)cn2)cc1 | 1 | -3 | -17 | u | 19 | -2%
CCCC(=O)Nc1ccc2c(c1)C(=O)N(C)[C@H]1CC[C@H](CC(=O)Nc3ccccc3F)O[C@@H]1CO2 | -3 | 49 | x | -8 | -4 | x
CCCCN(CC)CCNC(=O)c1cc2c(=O)n(C)c3ccccc3c2n1C | 0 | -6 | 8 | 56* | -9 | -16%
c1ccc2c(C3=NNC(=NC4CC4)SC3)c[nH]c2c1 | 14 | -8 | x | 1 | x | x
O=C(NN1CCOCC1)c1cc(-c2ccccc2)nc2ccccc12 | 6 | 6 | x | -6 | x | x
OC1CCCN(Cc2c3ccccc3cc3ccccc23)C1 (stereo not given) | -1 | -1 | x | 93* | x | i
CC(C)NC(=O)N1[C@@H]2CNC[C@H]1C2c1ccc(/C=C/c2ccccc2)cc1 (stereo not given in full) | x | x | 34 | x | 0 | x
CCOC(=O)c1c(NC(C)=O)sc2c(OCC(O)CN(CC)CC)c(Br)ccc12 (stereo not given) | 0 | 1 | 46 | 84* | -28 | 2%
Cc1ccc(CN(C)C[C@@H]2OCc3cn(nn3)CCCC(=O)N([C@@H](C)CO)C[C@H]2C)cc1 | x | x | x | x | 1 | x
COc1cc(NC(=O)COC(=O)CSc2ccccc2F)c(C)cc1[N+](=O)[O-] | x | x | -9 | x | 0 | x
